Measurements: ChEMBL document CHEMBL3860041, “Synthesis, biological evaluation and molecular modeling study of some new methoxylated 2-benzylthio-quinazoline-4(3H)-ones as nonclassical antifolates” (Bioorg Med Chem Lett, 2016)

How the values were obtained:
[1] = Growth inhibition of human U251 cells at 10 uM after 48 hrs by SRB assay relative to control; format: functional; settings: U-251, 48 h, read-out: GI
How it was run: (§1)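 Primary screen across the full NCI 60 human tumour cell line panel, which covers nine tumour subpanels. A single dose of 10 μM was applied to each line, and growth was recorded for each cell line.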

[2] = Growth inhibition of human 786-0 cells at 10 uM after 48 hrs by SRB assay relative to control; format: functional; settings: 786-0, 48 h, read-out: GI
How it was run: (§2)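 NCI 60-cell-line panel, nine tumor subpanels; compounds tested at a single dose of 10 μM in the primary screen.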

[3] = Growth inhibition of human A498 cells at 10 uM after 48 hrs by SRB assay relative to control; format: functional; settings: A498, 48 h, read-out: GI; how it was run: as §2
[4] = Growth inhibition of human NCI-322M cells at 10 uM after 48 hrs by SRB assay relative to control; format: functional; settings: read-out: GI; how it was run: as §2
[5] = Growth inhibition of human UACC62 cells at 10 uM after 48 hrs by SRB assay relative to control; format: functional; settings: UACC-62, 48 h, read-out: GI; how it was run: as §1
[6] = system: Cancer cell lines; experiment: Potency index, ratio of 5-fluorouracil GI50 to compound GI50 for human CNS cancer cells; format: functional
How it was run: (§3)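 GI50 for each cell line came from NCI panel testing over a 5-log dose range, with 5-fluorouracil tested alongside as the reference drug. The index relates the 5-fluorouracil GI50 to the compound GI50 within each tumour subpanel.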

[7] = Growth inhibition of human OVCAR4 cells at 10 uM after 48 hrs by SRB assay relative to control; format: functional; settings: OVCAR-4, 48 h, read-out: GI; how it was run: as §2
[8] = Growth inhibition of human MDA-MB-231 cells at 10 uM after 48 hrs by SRB assay relative to control; format: functional; settings: MDA-MB-231, 48 h, read-out: GI; how it was run: as §2
[9] = Growth inhibition of human A549 cells at 10 uM after 48 hrs by SRB assay relative to control; format: functional; settings: A549, 48 h, read-out: GI; how it was run: as §2
[10] = Growth inhibition of human SR cells at 10 uM after 48 hrs by SRB assay relative to control; format: functional; settings: read-out: GI; how it was run: as §1
[11] = system: Cancer cell lines; experiment: Potency index, ratio of 5-fluorouracil GI50 to compound GI50 for human prostate cancer cells; format: functional; how it was run: as §3
[12] = Growth inhibition of human OVCAR8 cells at 10 uM after 48 hrs by SRB assay relative to control; format: functional; settings: OVCAR-8, 48 h, read-out: GI; how it was run: as §2
[13] = Growth inhibition of human HCC2998 cells at 10 uM after 48 hrs by SRB assay relative to control; format: functional; settings: HCC 2998, 48 h, read-out: GI; how it was run: as §2
[14] = Growth inhibition of human UACC257 cells at 10 uM after 48 hrs by SRB assay relative to control; format: functional; settings: UACC-257, 48 h, read-out: GI; how it was run: as §1
[15] = Growth inhibition of human UO31 cells at 10 uM after 48 hrs by SRB assay relative to control; format: functional; settings: UO-31, 48 h, read-out: GI; how it was run: as §1
[16] = Growth inhibition of human SF268 cells at 10 uM after 48 hrs by SRB assay relative to control; format: functional; settings: SF-268, 48 h, read-out: GI; how it was run: as §2
[17] = Growth inhibition of human HT-29 cells at 10 uM after 48 hrs by SRB assay relative to control; format: functional; settings: HT-29, 48 h, read-out: GI; how it was run: as §2
[18] = Growth inhibition of human RXF393 cells at 10 uM after 48 hrs by SRB assay relative to control; format: functional; settings: RXF 393, 48 h, read-out: GI; how it was run: as §2
[19] = system: Cancer cell lines; experiment: Potency index, ratio of 5-fluorouracil GI50 to compound GI50 for human ovarian cancer cells; format: functional; how it was run: as §3
[20] = system: Cancer cell lines; experiment: Potency index, ratio of 5-fluorouracil GI50 to compound GI50 for human renal cancer cells; format: functional; how it was run: as §3
[21] = Growth inhibition of human colon cancer cells after 48 hrs by SRB assay; format: functional; settings: Cancer cell lines
How it was run: (§4)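 Follow-up NCI panel testing over a 5-log dose range for each cell line. GI50, TGI and LC50 were monitored, with 5-fluorouracil run as the positive control. Values are grouped by tumour subpanel.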

[22] = system: Leukemia cell; experiment: Potency index, ratio of 5-fluorouracil GI50 to compound GI50 for human leukemia cells; format: functional; how it was run: as §3
[23] = Growth inhibition of human LOXIMVI cells at 10 uM after 48 hrs by SRB assay relative to control; format: functional; settings: LOX IMVI, read-out: GI; how it was run: as §2
[24] = Growth inhibition of human SF539 cells at 10 uM after 48 hrs by SRB assay relative to control; format: functional; settings: SF-539, 48 h, read-out: GI; how it was run: as §2
[25] = Growth inhibition of human Caki1 cells at 10 uM after 48 hrs by SRB assay relative to control; format: functional; settings: CAKI-1, 48 h, read-out: GI; how it was run: as §2
[26] = Growth inhibition of human renal cancer cells after 48 hrs by SRB assay; format: functional; settings: Cancer cell lines; how it was run: as §4
[27] = Growth inhibition of human SK-MEL-28 cells at 10 uM after 48 hrs by SRB assay relative to control; format: functional; settings: SK-MEL-28, 48 h, read-out: GI; how it was run: as §1
[28] = Growth inhibition of human SK-MEL-5 cells at 10 uM after 48 hrs by SRB assay relative to control; format: functional; settings: SK-MEL-5, 48 h, read-out: GI; how it was run: as §1
[29] = Growth inhibition of human SKOV3 cells at 10 uM after 48 hrs by SRB assay relative to control; format: functional; settings: SK-OV-3, 48 h, read-out: GI; how it was run: as §1
[30] = Growth inhibition of human SN12C cells at 10 uM after 48 hrs by SRB assay relative to control; format: functional; settings: read-out: GI; how it was run: as §1
[31] = Growth inhibition of human MCF7 cells at 10 uM after 48 hrs by SRB assay relative to control; format: functional; settings: MCF7, 48 h, read-out: GI; how it was run: as §2
[32] = Growth inhibition of human Hs 578T cells at 10 uM after 48 hrs by SRB assay relative to control; format: functional; settings: read-out: GI; how it was run: as §2
[33] = Growth inhibition of human MOLT4 cells at 10 uM after 48 hrs by SRB assay relative to control; format: functional; settings: MOLT-4, 48 h, read-out: GI; how it was run: as §2
[34] = Growth inhibition of human HOP92 cells at 10 uM after 48 hrs by SRB assay relative to control; format: functional; settings: HOP-92, 48 h, read-out: GI; how it was run: as §2
[35] = target: T1, Dihydrofolate reductase (Bos taurus, UniProt P00376); experiment: Inhibition of bovine liver DHFR preincubated for 2 mins followed by addition of FH2 as substrate and NADPH
T1 sequence (P00376 whole entry): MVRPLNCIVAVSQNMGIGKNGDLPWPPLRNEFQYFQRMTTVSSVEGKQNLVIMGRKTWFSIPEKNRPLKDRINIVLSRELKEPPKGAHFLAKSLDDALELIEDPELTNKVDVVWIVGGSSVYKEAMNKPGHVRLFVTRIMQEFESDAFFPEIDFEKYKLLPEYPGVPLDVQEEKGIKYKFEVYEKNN

[36] = Growth inhibition of human melanoma cells after 48 hrs by SRB assay; format: functional; settings: Melanoma cell; how it was run: as §4

Compound: COc1ccc(-n2c(SCc3cc(OC)c(OC)c(OC)c3)nc3ccc(C)cc3c2=O)cc1
- inhibition of growth at 10 µM [1]: 30.9%
- inhibition of growth at 10 µM [2]: 15.9%
- inhibition of growth at 10 µM [3]: 62%
- inhibition of growth at 10 µM [4]: 19.7%
- inhibition of growth at 10 µM [5]: 43.3%
- RatioGI50 [6]: 2 - 10
- inhibition of growth at 10 µM [7]: 32.8%
- inhibition of growth at 10 µM [8]: 40.3%
- inhibition of growth at 10 µM [9]: 49%
- inhibition of growth at 10 µM [10]: 77%
- RatioGI50 [11]: 2 - 10
- inhibition of growth at 10 µM [12]: 15.8%
- inhibition of growth at 10 µM [13]: 24.3%
- inhibition of growth at 10 µM [14]: 22.7%
- inhibition of growth at 10 µM [15]: 52.8%
- inhibition of growth at 10 µM [16]: 19.4%
- inhibition of growth at 10 µM [17]: 78.1%
- inhibition of growth at 10 µM [18]: 47.2%
- RatioGI50 [19]: 2 - 10
- RatioGI50 [20]: 2 - 10
- GI50 [21]: 18.2 µM
- LC50 [21]: > 100 µM
- TGI [21]: > 100 µM
- RatioGI50 [22]: 2 - 10
- inhibition of growth at 10 µM [23]: 37%
- inhibition of growth at 10 µM [24]: 22.3%
- inhibition of growth at 10 µM [25]: 45.8%
- GI50 [26]: 39.7 µM
- LC50 [26]: > 100 µM
- TGI [26]: 88.1 µM
- inhibition of growth at 10 µM [27]: 26%
- inhibition of growth at 10 µM [28]: 45.2%
- inhibition of growth at 10 µM [29]: 26.3%
- inhibition of growth at 10 µM [30]: 17.8%
- inhibition of growth at 10 µM [31]: 75.2%
- inhibition of growth at 10 µM [32]: 22.3%
- inhibition of growth at 10 µM [33]: 44%
- inhibition of growth at 10 µM [34]: < 10%
- IC50 [35]: 10 µM
- GI50 [36]: 19.7 µM
- LC50 [36]: > 100 µM
- TGI [36]: 89.4 µM
